According to publication PMC9293090 (Journal of Neurochemistry, 2021):

Experiments:
GCS [1] = biological target: T1, GCS (Homo sapiens, UniProt Q16739); test: Steady-state kinetic GCS competition experiment; assay type: biochemical; conditions: for K m / V max: for UDP-glucose, fixed ceramide 7.4 μM; for inhibition mode of GCS against UDP-glucose: various UDP-glucose concentrations; for inhibition mode of GCS against ceramide: various ceramide concentrations
T1 sequence (Q16739 1-394): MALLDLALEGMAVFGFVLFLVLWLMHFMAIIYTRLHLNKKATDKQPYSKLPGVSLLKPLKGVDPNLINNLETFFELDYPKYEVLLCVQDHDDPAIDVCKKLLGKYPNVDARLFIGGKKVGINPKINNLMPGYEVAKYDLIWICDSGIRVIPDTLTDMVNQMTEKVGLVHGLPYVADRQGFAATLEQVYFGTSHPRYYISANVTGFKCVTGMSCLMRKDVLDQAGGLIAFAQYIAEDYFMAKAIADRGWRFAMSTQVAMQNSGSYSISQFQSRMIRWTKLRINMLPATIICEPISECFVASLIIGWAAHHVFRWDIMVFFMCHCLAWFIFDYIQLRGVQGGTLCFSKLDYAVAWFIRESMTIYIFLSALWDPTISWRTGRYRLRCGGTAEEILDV

GCS [2] = biological target: T1, GCS; test: Affinity selection mass spectrometry; assay type: binding
Outline: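 Compound at various concentrations was incubated 60 min at 20-25°C with 10 μg/ml GCS-expressing microsomal protein in 20 mM Tris–HCl pH 7.5, 1 mM DTT, 0.01% Tween20, plus 200 μM UDP-glucose, 70 μM C8-ceramide, or neither. Bound and free compound were separated by […] through Sephadex G50-Fine. The eluent was denatured with 70% acetonitrile, and compound was quantified by LC/MS. Specific binding = counts with GCS minus counts without GCS.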

GlcSph = conditions: clinical trial, therapeutic dose; ref Mistry et al., 2017; cited from earlier work
GlcCer = conditions: ref Larsen et al., 2012; cited from earlier work
[3] = presence of UDP-glucose (200 μM)

| SMILES | K m (GCS [1]) [µM] | V max (GCS [1]) [µmol/min] | inhibition mode of GCS against UDP-glucose (GCS [1]) | inhibition mode of GCS against ceramide (GCS [1]) | binding to GCS by AS-MS (GCS [2]; absence of UDP-glucose) | binding to GCS by AS-MS (GCS [2]; [3]) | reduction of GlcSph concentration in the plasma (GlcSph) [%] | effect on the GlcCer level in the brain (GlcCer) |
| --- | --- | --- | --- | --- | --- | --- | --- | --- |
| CCCCCCCC(=O)N[C@H](CN1CCCC1)[C@H](O)c1ccc2c(c1)OCCO2 [Eliglustat] | 2.37 ± 0.11 | 37.60 ± 0.45 | uncompetitive | noncompetitive | not detected | bind GCS | 40 | no significant effect |
| CC(C)(NC(=O)O[C@@H]1CN2CCC1CC2)c1csc(-c2ccc(F)cc2)n1 [Venglustat] | 2.53 ± 0.09 | 38.58 ± 0.32 | uncompetitive | noncompetitive | not detected | bind GCS |  |  |
